{
  "source": "paper PMC9670014",
  "about": "(SLAS discovery : advancing life sciences R & D, 2022)",
  "target": "T1, NR2F6 (Mus musculus, UniProt P43136)",
  "T1 sequence (P43136 1-390)": "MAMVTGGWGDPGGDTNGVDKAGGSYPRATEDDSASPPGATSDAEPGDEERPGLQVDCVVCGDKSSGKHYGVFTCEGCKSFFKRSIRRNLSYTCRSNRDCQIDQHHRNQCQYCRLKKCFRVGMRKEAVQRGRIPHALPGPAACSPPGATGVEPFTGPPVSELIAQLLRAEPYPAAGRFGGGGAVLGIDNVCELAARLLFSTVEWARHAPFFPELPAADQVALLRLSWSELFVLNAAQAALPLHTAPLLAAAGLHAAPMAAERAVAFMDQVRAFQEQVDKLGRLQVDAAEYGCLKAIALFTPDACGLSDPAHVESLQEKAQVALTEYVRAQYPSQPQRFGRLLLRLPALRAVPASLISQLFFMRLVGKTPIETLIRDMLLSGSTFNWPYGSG",
  "assay": "NR2F6/Il17a luciferase assay in transiently transfected HEK293 cells",
  "format": "cell-based",
  "settings": "Maxcyte transfected HEK293 cells, 384-well format, Troglitazone 62.5uM",
  "summary_of_the_method": "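HEK293 cells grown in DMEM with 10% heat-inactivated FBS and 1% penicillin-streptomycin, harvested at 70% confluency, and resuspended in electroporation buffer at 1×10^8 cells/mL. Il17a::luc plus NR2F6 or empty vector was electroporated with DNA amount titrated, then recovered 5 h at 37 °C. Luciferase was read with positive control versus untreated samples.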",
  "data": [
    {"smiles": "Cc1c(C)c2c(c(C)c1O)CCC(C)(COc1ccc(CC3SC(=O)NC3=O)cc1)O2", "note": "(stereo not shown) [Troglitazone]", "values": [
      {"measurement": "NR2F6's repressive transcriptional response (Il17a luciferase signal)", "result": "further enhanced"}
    ]}
  ]
}
